In ChEMBL document CHEMBL1781961, “Synthesis and in vitro antibacterial activity of 7-(3-alkoxyimino-4-amino-4-methylpiperidin-1-yl) fluoroquinolone derivatives” (Eur J Med Chem, 2011):
Converted amounts (≈) assume the structure as drawn.

What was measured:
Streptococcus pneumoniae = experiment: Antibacterial activity against 10^4 CFU Streptococcus pneumoniae 08-4 after 18 hrs by CLSI agar dilution method; type: functional; details: 08-4, 18 h
Pseudomonas aeruginosa [1] = experiment: Antibacterial activity against 10^4 CFU Pseudomonas aeruginosa 09-32 after 18 hrs by CLSI agar dilution method; type: functional; details: 09-32, 18 h
Enterococcus faecium [2] = experiment: Antibacterial activity against 10^4 CFU Enterococcus faecium 06-7 after 18 hrs by CLSI agar dilution method; type: functional; details: 06-7, 18 h
Klebsiella pneumoniae [3] = experiment: Antibacterial activity against 10^4 CFU Klebsiella pneumoniae 09-23 after 18 hrs by CLSI agar dilution method; type: functional; details: 09-23, 18 h
Escherichia coli [4] = experiment: Antibacterial activity against 10^4 CFU Escherichia coli 08-21 after 18 hrs by CLSI agar dilution method; type: functional; details: 08-21, 18 h
Klebsiella pneumoniae [5] = experiment: Antibacterial activity against 10^4 CFU Klebsiella pneumoniae 09-22 after 18 hrs by CLSI agar dilution method; type: functional; details: 09-22, 18 h
Enterococcus faecalis [6] = experiment: Antibacterial activity against 10^4 CFU Enterococcus faecalis 08-12 after 18 hrs by CLSI agar dilution method; type: functional; details: 08-12, 18 h
Staphylococcus aureus [7] = experiment: Antibacterial activity against 10^4 CFU methicillin-sensitive Staphylococcus aureus 08-1 after 18 hrs by CLSI agar dilution method; type: functional; details: 08-1, 18 h
[8] = tested on: Staphylococcus epidermidis; experiment: Antibacterial activity against 10^4 CFU methicillin-resistant Staphylococcus epidermidis 09-2 after 18 hrs by CLSI agar dilution method; type: functional; details: 09-2, 18 h
Enterococcus faecalis [9] = experiment: Antibacterial activity against 10^4 CFU Enterococcus faecalis 08-10 after 18 hrs by CLSI agar dilution method; type: functional; details: 08-10, 18 h
Escherichia coli [10] = experiment: Antibacterial activity against 10^4 CFU Escherichia coli ATCC 25922 after 18 hrs by CLSI agar dilution method; type: functional; details: ATCC 25922, 18 h
[11] = Cytotoxicity against MDCK cells after 48 hrs by CPE assay; type: cell-based, Canis lupus familiaris; details: dog
How it was run: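 MDCK cells kept in Minimum Essential Medium with Earle's salt plus 10% fetal bovine serum at 37 °C, 5% CO₂. […] Medium then replaced by assay medium with or without compound. After 48 h exposure, viability read by CPE assay. CC₅₀ calculated by Reed–Muench analysis.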

Pseudomonas aeruginosa [12] = experiment: Antibacterial activity against 10^4 CFU Pseudomonas aeruginosa ATCC 27853 after 18 hrs by CLSI agar dilution method; type: functional; details: ATCC 27853, 18 h
[13] = tested on: Staphylococcus epidermidis; experiment: Antibacterial activity against 10^4 CFU methicillin-sensitive Staphylococcus epidermidis 09-6 after 18 hrs by CLSI agar dilution method; type: functional; details: 09-6, 18 h
Staphylococcus aureus [14] = experiment: Antibacterial activity against 10^4 CFU Staphylococcus aureus ATCC 25923 after 18 hrs by CLSI agar dilution method; type: functional; details: ATCC 25923, 18 h
Staphylococcus aureus [15] = experiment: Antibacterial activity against 10^4 CFU methicillin-resistant Staphylococcus aureus 08-1 after 18 hrs by CLSI agar dilution method; type: functional; details: 08-1, 18 h
Enterococcus faecium [16] = experiment: Antibacterial activity against 10^4 CFU Enterococcus faecium 08-2 after 18 hrs by CLSI agar dilution method; type: functional; details: 08-2, 18 h

## CO/N=C1\CN(c2c(F)cc3c(=O)c(C(=O)O)cn(C4CC4)c3c2OC(F)F)CCC1(C)N (centres undefined)
Streptococcus pneumoniae
  MIC: 0.25 µg/mL (≈ 0.534 µM)
Pseudomonas aeruginosa [1]
  MIC: 2 µg/mL (≈ 4.27 µM)
Enterococcus faecium [2]
  MIC: > 128 µg/mL
Klebsiella pneumoniae [3]
  MIC: > 128 µg/mL
Escherichia coli [4]
  MIC: > 128 µg/mL
Klebsiella pneumoniae [5]
  MIC: 2 µg/mL (≈ 4.27 µM)
Enterococcus faecalis [6]
  MIC: > 128 µg/mL
Staphylococcus aureus [7]
  MIC: 0.25 µg/mL (≈ 0.534 µM)
[8]
  MIC: 0.25 µg/mL (≈ 0.534 µM)
Enterococcus faecalis [9]
  MIC: 8 µg/mL (≈ 17.1 µM)
Escherichia coli [10]
  MIC: 128 µg/mL (≈ 273 µM)
[11]
  CC50 at 48 h: 1070 µM
Pseudomonas aeruginosa [12]
  MIC: 4 µg/mL (≈ 8.54 µM)
[13]
  MIC: 0.25 µg/mL (≈ 0.534 µM)
Staphylococcus aureus [14]
  MIC: 0.25 µg/mL (≈ 0.534 µM)
Staphylococcus aureus [15]
  MIC: 0.25 µg/mL (≈ 0.534 µM)
Enterococcus faecium [16]
  MIC: > 128 µg/mL

## CCO/N=C1\CN(c2c(F)cc3c(=O)c(C(=O)O)cn(C4CC4)c3c2OC(F)F)CCC1(C)N (centres undefined)
Streptococcus pneumoniae
  MIC: 0.25 µg/mL (≈ 0.518 µM)
Pseudomonas aeruginosa [1]
  MIC: 16 µg/mL (≈ 33.2 µM)
Enterococcus faecium [2]
  MIC: 128 µg/mL (≈ 265 µM)
Klebsiella pneumoniae [3]
  MIC: 8 µg/mL (≈ 16.6 µM)
Escherichia coli [4]
  MIC: 128 µg/mL (≈ 265 µM)
Klebsiella pneumoniae [5]
  MIC: 16 µg/mL (≈ 33.2 µM)
Enterococcus faecalis [6]
  MIC: 32 µg/mL (≈ 66.3 µM)
Staphylococcus aureus [7]
  MIC: 0.25 µg/mL (≈ 0.518 µM)
[8]
  MIC: 0.25 µg/mL (≈ 0.518 µM)
Enterococcus faecalis [9]
  MIC: 8 µg/mL (≈ 16.6 µM)
Escherichia coli [10]
  MIC: 16 µg/mL (≈ 33.2 µM)
[11]
  CC50 at 48 h: 518 µM
Pseudomonas aeruginosa [12]
  MIC: 4 µg/mL (≈ 8.29 µM)
[13]
  MIC: 0.25 µg/mL (≈ 0.518 µM)
Staphylococcus aureus [14]
  MIC: 0.125 µg/mL (≈ 0.259 µM)
Staphylococcus aureus [15]
  MIC: 0.25 µg/mL (≈ 0.518 µM)
Enterococcus faecium [16]
  MIC: 128 µg/mL (≈ 265 µM)

## CCO/N=C1\CN(c2c(F)cc3c(=O)c(C(=O)O)cn(C4CC4)c3c2OC)CCC1(C)N (centres undefined)
Streptococcus pneumoniae
  MIC: 0.25 µg/mL (≈ 0.56 µM)
Pseudomonas aeruginosa [1]
  MIC: 0.5 µg/mL (≈ 1.12 µM)
Enterococcus faecium [2]
  MIC: 128 µg/mL (≈ 287 µM)
Klebsiella pneumoniae [3]
  MIC: > 128 µg/mL
Escherichia coli [4]
  MIC: > 128 µg/mL
Klebsiella pneumoniae [5]
  MIC: 1 µg/mL (≈ 2.24 µM)
Enterococcus faecalis [6]
  MIC: 128 µg/mL (≈ 287 µM)
Staphylococcus aureus [7]
  MIC: 0.25 µg/mL (≈ 0.56 µM)
[8]
  MIC: 0.25 µg/mL (≈ 0.56 µM)
Enterococcus faecalis [9]
  MIC: 1 µg/mL (≈ 2.24 µM)
Escherichia coli [10]
  MIC: 128 µg/mL (≈ 287 µM)
[11]
  CC50 at 48 h: 280 µM
Pseudomonas aeruginosa [12]
  MIC: 4 µg/mL (≈ 8.96 µM)
[13]
  MIC: 0.25 µg/mL (≈ 0.56 µM)
Staphylococcus aureus [14]
  MIC: 0.25 µg/mL (≈ 0.56 µM)
Staphylococcus aureus [15]
  MIC: 0.25 µg/mL (≈ 0.56 µM)
Enterococcus faecium [16]
  MIC: 64 µg/mL (≈ 143 µM)

## CO/N=C1\CN(c2c(F)cc3c(=O)c(C(=O)O)cn4c3c2OC[C@@H]4C)CCC1(C)N (some centres undefined)
Streptococcus pneumoniae
  MIC: 0.25 µg/mL (≈ 0.597 µM)
Pseudomonas aeruginosa [1]
  MIC: 128 µg/mL (≈ 306 µM)
Enterococcus faecium [2]
  MIC: > 128 µg/mL
Klebsiella pneumoniae [3]
  MIC: > 128 µg/mL
Escherichia coli [4]
  MIC: > 128 µg/mL
Klebsiella pneumoniae [5]
  MIC: 2 µg/mL (≈ 4.78 µM)
Enterococcus faecalis [6]
  MIC: > 128 µg/mL
Staphylococcus aureus [7]
  MIC: 0.25 µg/mL (≈ 0.597 µM)
[8]
  MIC: 0.25 µg/mL (≈ 0.597 µM)
Enterococcus faecalis [9]
  MIC: 16 µg/mL (≈ 38.2 µM)
Escherichia coli [10]
  MIC: 128 µg/mL (≈ 306 µM)
[11]
  CC50 at 48 h: 1510 µM
Pseudomonas aeruginosa [12]
  MIC: 8 µg/mL (≈ 19.1 µM)
[13]
  MIC: 0.25 µg/mL (≈ 0.597 µM)
Staphylococcus aureus [14]
  MIC: 0.25 µg/mL (≈ 0.597 µM)
Staphylococcus aureus [15]
  MIC: 0.25 µg/mL (≈ 0.597 µM)
Enterococcus faecium [16]
  MIC: > 128 µg/mL

## CCO/N=C1\CN(c2c(F)cc3c(=O)c(C(=O)O)cn4c3c2OC[C@@H]4C)CCC1(C)N (some centres undefined)
Streptococcus pneumoniae
  MIC: 2 µg/mL (≈ 4.62 µM)
Pseudomonas aeruginosa [1]
  MIC: 64 µg/mL (≈ 148 µM)
Enterococcus faecium [2]
  MIC: > 128 µg/mL
Klebsiella pneumoniae [3]
  MIC: 2 µg/mL (≈ 4.62 µM)
Escherichia coli [4]
  MIC: 64 µg/mL (≈ 148 µM)
Klebsiella pneumoniae [5]
  MIC: 64 µg/mL (≈ 148 µM)
Enterococcus faecalis [6]
  MIC: 64 µg/mL (≈ 148 µM)
Staphylococcus aureus [7]
  MIC: 0.25 µg/mL (≈ 0.578 µM)
[8]
  MIC: 0.25 µg/mL (≈ 0.578 µM)
Enterococcus faecalis [9]
  MIC: 32 µg/mL (≈ 74 µM)
Escherichia coli [10]
  MIC: 32 µg/mL (≈ 74 µM)
[11]
  CC50 at 48 h: 1160 µM
Pseudomonas aeruginosa [12]
  MIC: 4 µg/mL (≈ 9.25 µM)
[13]
  MIC: 0.25 µg/mL (≈ 0.578 µM)
Staphylococcus aureus [14]
  MIC: 0.25 µg/mL (≈ 0.578 µM)
Staphylococcus aureus [15]
  MIC: 0.25 µg/mL (≈ 0.578 µM)
Enterococcus faecium [16]
  MIC: 32 µg/mL (≈ 74 µM)

## COc1c(N2CCNC(C)C2)c(F)cc2c(=O)c(C(=O)O)cn(C3CC3)c12 (centres undefined) [GATIFLOXACIN]
Streptococcus pneumoniae
  MIC: 0.25 µg/mL (≈ 0.666 µM)
Pseudomonas aeruginosa [1]
  MIC: 16 µg/mL (≈ 42.6 µM)
Enterococcus faecium [2]
  MIC: 4 µg/mL (≈ 10.7 µM)
Klebsiella pneumoniae [3]
  MIC: 2 µg/mL (≈ 5.33 µM)
Escherichia coli [4]
  MIC: 8 µg/mL (≈ 21.3 µM)
Klebsiella pneumoniae [5]
  MIC: 0.25 µg/mL (≈ 0.666 µM)
Enterococcus faecalis [6]
  MIC: 4 µg/mL (≈ 10.7 µM)
Staphylococcus aureus [7]
  MIC: 0.06 µg/mL (≈ 0.16 µM)
[8]
  MIC: 0.25 µg/mL (≈ 0.666 µM)
Enterococcus faecalis [9]
  MIC: 8 µg/mL (≈ 21.3 µM)
Escherichia coli [10]
  MIC: 4 µg/mL (≈ 10.7 µM)
[11]
  CC50 at 48 h: 396 µM
Pseudomonas aeruginosa [12]
  MIC: 1 µg/mL (≈ 2.66 µM)
[13]
  MIC: 0.25 µg/mL (≈ 0.666 µM)
Staphylococcus aureus [14]
  MIC: 0.06 µg/mL (≈ 0.16 µM)
Staphylococcus aureus [15]
  MIC: 0.25 µg/mL (≈ 0.666 µM)
Enterococcus faecium [16]
  MIC: 2 µg/mL (≈ 5.33 µM)

## CO/N=C1\CN(c2nc3c(cc2F)c(=O)c(C(=O)O)cn3C2CC2)CC1CN (centres undefined) [GEMIFLOXACIN]
Streptococcus pneumoniae
  MIC: 0.25 µg/mL (≈ 0.642 µM)
Pseudomonas aeruginosa [1]
  MIC: 0.25 µg/mL (≈ 0.642 µM)
Enterococcus faecium [2]
  MIC: 16 µg/mL (≈ 41.1 µM)
Klebsiella pneumoniae [3]
  MIC: 8 µg/mL (≈ 20.5 µM)
Escherichia coli [4]
  MIC: 16 µg/mL (≈ 41.1 µM)
Klebsiella pneumoniae [5]
  MIC: 8 µg/mL (≈ 20.5 µM)
Enterococcus faecalis [6]
  MIC: 16 µg/mL (≈ 41.1 µM)
Staphylococcus aureus [7]
  MIC: 0.06 µg/mL (≈ 0.154 µM)
[8]
  MIC: 0.125 µg/mL (≈ 0.321 µM)
Enterococcus faecalis [9]
  MIC: 16 µg/mL (≈ 41.1 µM)
Escherichia coli [10]
  MIC: 4 µg/mL (≈ 10.3 µM)
[11]
  CC50 at 48 h: 321 µM
Pseudomonas aeruginosa [12]
  MIC: 2 µg/mL (≈ 5.14 µM)
[13]
  MIC: 0.25 µg/mL (≈ 0.642 µM)
Staphylococcus aureus [14]
  MIC: 0.125 µg/mL (≈ 0.321 µM)
Staphylococcus aureus [15]
  MIC: 0.25 µg/mL (≈ 0.642 µM)
Enterococcus faecium [16]
  MIC: 2 µg/mL (≈ 5.14 µM)

## C[C@H]1COc2c(N3CCN(C)CC3)c(F)cc3c(=O)c(C(=O)O)cn1c23.C[C@H]1COc2c(N3CCN(C)CC3)c(F)cc3c(=O)c(C(=O)O)cn1c23.O [LEVOFLOXACIN]
Pseudomonas aeruginosa [1]
  MIC: 16 µg/mL
Enterococcus faecium [2]
  MIC: 16 µg/mL
Klebsiella pneumoniae [3]
  MIC: 16 µg/mL
Escherichia coli [4]
  MIC: 16 µg/mL
Klebsiella pneumoniae [5]
  MIC: 16 µg/mL
Enterococcus faecalis [6]
  MIC: 8 µg/mL
Staphylococcus aureus [7]
  MIC: 0.125 µg/mL
[8]
  MIC: 0.25 µg/mL
Enterococcus faecalis [9]
  MIC: 8 µg/mL
Escherichia coli [10]
  MIC: 2 µg/mL
[13]
  MIC: 4 µg/mL
Staphylococcus aureus [14]
  MIC: 0.25 µg/mL
Staphylococcus aureus [15]
  MIC: 0.125 µg/mL
Enterococcus faecium [16]
  MIC: 4 µg/mL

## COc1c(N2C[C@@H]3CCCN[C@@H]3C2)c(F)cc2c(=O)c(C(=O)O)cn(C3CC3)c12 [MOXIFLOXACIN]
[11]
  CC50 at 48 h: 161 µM
